This is a sample that favours compounds with a hit; in the whole collection about 4.5% have one here.
STAT1 act: increases IFN-gamma driven STAT1 reporter signal. NIH 3T3 STAT1-luciferase reporter, luminescence; 100% = IFN-gamma alone, no compound. activation (% of control), % at 5.5 µM. 200,000 tested, 2.6% active. AID 932;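 active means activation above the screen-wide mean activation plus 3 SD, cut at about 130% in these data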;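 further: raw ratio to IFN-gamma control signal so 100% means no change and 0% no light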
NF-kB expr up: raises NF-kB expression in human neuronal cells. NF-kB reporter expression; hits give high values. fold change at 12.5 µM. 190,000 tested, 1.6% active. AID 1239; in the data active means fold change above about 3.3
APP 5'UTR act: APP 5'UTR luciferase reporter activation. SH-SY5Y APP 5'UTR luciferase reporter, luminescence; zero percent = DMSO vehicle wells. 190,000 tested, 1% active. activation, % at 2 µM. AID 1276;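 active means activation above a set limit, based on mean plus 3 SD of controls, cut at about 140% in these data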
AHR activator: activates the human aryl hydrocarbon receptor. activation, % at 5 µM. AID 2796. AHR-responsive luciferase reporter cells, luminescence. 320,000 tested, 2.5% active. P35869; in the data active means activation above about 47%;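 further: 0% = vehicle wells and 100% = reference agonist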
MDM2 E3 inh: Mdm2 E3 ligase (human) inhibition; cell-based MDM2 ubiquitination luciferase reporter, 2 h; 0 = plate control, 100 = twice control, blank-subtracted; signal enhancement, % at 5 µM; 210,000 tested, 0.11% active;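 active means signal enhancement of 30% or more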;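 further: luminescence tracks abundance of the self-degrading MDM2-luciferase fusion protein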
Target sequence (Q00987 whole entry, looked up, the tested form may be a part): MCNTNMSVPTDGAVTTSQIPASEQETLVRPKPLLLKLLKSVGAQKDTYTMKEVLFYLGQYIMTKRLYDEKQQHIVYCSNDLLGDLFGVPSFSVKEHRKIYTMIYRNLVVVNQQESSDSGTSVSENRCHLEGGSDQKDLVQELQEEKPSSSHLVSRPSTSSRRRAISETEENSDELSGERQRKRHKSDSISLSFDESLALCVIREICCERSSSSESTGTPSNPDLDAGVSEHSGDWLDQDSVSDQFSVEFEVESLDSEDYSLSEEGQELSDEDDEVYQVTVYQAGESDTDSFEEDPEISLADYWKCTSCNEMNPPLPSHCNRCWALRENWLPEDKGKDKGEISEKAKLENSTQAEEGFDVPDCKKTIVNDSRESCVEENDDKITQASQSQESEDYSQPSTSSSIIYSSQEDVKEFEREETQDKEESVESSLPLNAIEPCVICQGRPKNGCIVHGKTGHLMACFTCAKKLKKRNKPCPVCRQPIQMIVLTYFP
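Material: stable MDM2–luciferase fusion reporter cells / Quantity: 2000 cells/well / Dosing: single 5 µM compound dose, 0.2% final DMSO / Buffer or medium: DMEM / Schedule: 4 h cell settling then 2 h compound exposure, 37 °C / Detection: luminescence with SteadyLite reagent, 15 min at room temperature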
PERK inh: human PERK inhibition, primary cell-based screen; inhibition, % at 5.6 µM; CHO PERK-DD fusion, SEAP luminescence translation reporter; Q9NZJ5; 220,000 tested, 0.17% active; AID 1416;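 active means inhibition above the mean inhibition of all tested compounds plus 3 SD, set separately per screening campaign, cut at about 2.9% in these data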;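 further: PERK kinase domain activated by AP20187 dimerizer at 100 nM; 0% = DMSO with dimerizer and 100% = rapamycin at 8.4 µM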
* = called active by the depositor; · = no result given.

SMILES	STAT1 act	NF-kB expr up	APP 5'UTR act	AHR activator	MDM2 E3 inh	PERK inh
Cc1ccc(-c2cc3nc(C)cc(C)n3n2)cc1	134*	5.1*	171*	62*	-13	0
O=C(N/N=C\c1ccc(F)cc1)c1ccc(F)cc1	145*	1.8	15	15	-17	2
Cc1cccc(Nc2nc(C)nc3c2oc2ccccc23)c1	·	·	·	48*	·	·
COc1ccc(/C=C/C(=O)Nc2ccccc2C(F)(F)F)cc1	137*	0.91	19	-1	1	1
CC(=O)n1cc([C@@H]2C=C(C(=O)Nc3ccccc3)O[C@H](OCCCCO)C2)c2ccccc21	106	1	11	57*	·	1
Cc1ccc(-n2nc(C)c(/C=N/NC(=O)c3cccnc3)c2Cl)cc1	109	1.8	-1	47*	1	-1
O=C(CCN1C(=O)/C(=C/c2ccc(F)cc2)SC1=S)N[C@@H](CO)Cc1ccccc1	·	·	·	3	·	·
CCOc1ccccc1N1CCN(C(=O)c2ccc(NS(=O)(=O)c3ccc4[nH]c(=O)[nH]c4c3)cc2)CC1	·	·	·	4	·	·
Cc1cccc(-c2oc3ccccc3c2C#CCCCCO)c1	·	·	·	17	·	·
CCN(CC)CCCn1c2c(c(SCC(=O)Nc3ccc4c(c3)OCO4)nc1=O)CCC2	·	·	·	1	·	·
O=C(N/N=C/c1ccccc1OC(F)F)c1cc(-c2ccncc2)nc2ccccc12	102	1.1	-19	25	0	1
O=C(Nc1nc2ccc([N+](=O)[O-])cc2s1)C1CCCO1 (stereo unspecified)	136*	2.2	62	-2	-9	1
Cc1ccc(NC(=O)c2ccco2)c(NC(=O)c2ccc(Cl)cc2)c1	·	·	·	56*	·	·
O=C(Nc1ccccc1Cl)c1ccccc1Oc1ccc(C(F)(F)F)cc1[N+](=O)[O-]	103	0.92	6	75*	-19	0
O=C(N/C(=C/c1cccc([N+](=O)[O-])c1)C(=O)N1CCCCC1)c1cccs1	108	0.87	12	19	-3	1
CC1(C)c2[nH]c3ccccc3c2C[C@H]2C(=O)N(CCCCCO)CC(=O)N21	·	·	·	2	·	·
COc1ccc(-c2oc3cccnc3c2/C=C/c2ccc(OC)c(OC)c2)cc1	·	·	·	47*	·	·
CC(NC(=O)COC(=O)c1c[nH]c2ccccc12)c1ccccc1 (stereo unspecified)	·	·	·	56*	·	·
CNc1nc(-c2ccc(Cl)cc2)cs1	132*	2.4	83	-1	-10	0
N#Cc1cn(-c2ccccc2)nc1-c1ccc2c(c1)OCCO2	146*	2.2	118	8	-19	1
CC(NC(=O)c1cc(S(=O)(=O)N2CCCC2)cn1C)c1ccccc1 (stereo unspecified)	·	·	·	0	·	·
CC(C)(C)c1ccc(C(=O)NCC(=O)NCc2ccccn2)cc1	·	·	·	30	·	·
COc1ccc2[nH]cc(CCNC(=O)c3ccc4ccccc4n3)c2c1	·	·	·	71*	·	·
C/C(N)=C(/C#N)C(=O)COC(=O)c1cc(-c2ccc(Br)cc2)nc2ccccc12	98	3.6*	-7	7	-9	1
O=C(Nc1scc(-c2ccc(F)cc2)c1C(=O)O)c1ccco1	123	1.6	7	-3	-7	1
SMILES	STAT1 act	NF-kB expr up	APP 5'UTR act	AHR activator	MDM2 E3 inh	PERK inh
CCCCN1C(=O)c2ccc(C(=O)NCCN3C(=O)S/C(=C\c4cccnc4)C3=O)cc2C1=O	100	0.93	12	-1	-5	1
CC1CCN(C(=O)c2[nH]cnc2C(=O)NCc2ccc(CNC(=O)OC(C)(C)C)cc2)CC1	·	·	·	0	·	·
CCN(CC)c1ccc(C(=O)Nc2cccc(F)c2)cc1	127	8.4*	181*	-5	-57	0
CN(C)c1ccc(N2CN=C3SCC(=O)N3C2)cc1	160*	0.58	136*	33	-23	1
CCOC(=O)C1CCCN(C(=O)c2ccc(CNc3c(N4CCC(C)CC4)c(=O)c3=O)cc2)C1 (stereo unspecified)	102	0.96	20	-3	92*	2
Cc1ccc2nc(-c3cccc(N)c3)[nH]c2c1	93	4.8*	98	-2	-45	0
COc1c(C)cc(S(=O)(=O)NCCN2CCOCC2)c(C)c1C	·	·	·	1	·	·
O=C(Cn1ncc2c3ccccc3n(Cc3cccc(Cl)c3)c2c1=O)NCc1ccccn1	·	·	·	1	·	·
O=C(/C=C/c1ccc(Cl)c([N+](=O)[O-])c1)Nc1ccc(NC(=O)c2ccco2)cc1	107	1	22	·	-4	1
CC1CCc2sc(C(=O)N/N=C/c3ccc([N+](=O)[O-])cc3)cc2C1 (stereo unspecified)	100	1	-5	65*	-11	1
Cc1ccc(-c2cc(N)n(Cc3ccc(Cl)cc3)n2)cc1	90	1.1	0	56*	-5	-1
CCOc1ccccc1N/C=C(\C#N)c1nc2ccccc2n1C	109	1	-2	30	-7	0
COc1ccc(C2=NOC(CN3C(=O)c4ccccc4S3(=O)=O)C2)cc1 (stereo unspecified)	148*	5.5*	137*	2	-23	0
CN=c1scc(C)n1/N=C/c1ccc(O)cc1	114	12*	93	-3	-15	2
Cc1noc(NS(=O)(=O)c2ccc(N/C=C\C(=O)c3ccc4c(c3)OCO4)cc2)c1C	118	1.3	22	1	-9	1
Fc1ccc2[nH]c3c(NCCN4CCOCC4)ncnc3c2c1	70	0.93	15	75*	-6	0
COc1ccc(C(=O)NC2=NCCS2)cc1	·	·	·	13	·	·
O=C(Nc1ccccc1C(=O)OCC(=O)c1c[nH]c2ccccc12)c1ccco1	104	0.57	4	14	-13	0
O=C(NCC1CCCO1)c1c(O)c2cccc3c2n(c1=O)CC3 (stereo unspecified)	106	1.6	-2	18	2	-1
COc1ccc(C(=O)Nc2ccncc2)c(OC)c1	99	1.3	-13	-5	-34	0
CC1CN(C(=O)COC(=O)Cc2c(F)cccc2Cl)CC(C)O1 (stereo unspecified)	·	·	·	2	·	·
CCCSc1nnc(Nc2ccccc2C)s1	129*	2.1	50	2	-14	1
COc1ccc(NC2=Nc3ccccc3CC2)cc1	132*	3.7*	102	9	-12	0
O=C(Nc1ccc(Cl)cn1)c1cccc2c(Br)cccc12	·	·	·	74*	·	·
O=C(Nc1ccccc1-c1nc2ccccc2s1)C1=COCCO1	105	1.3	-6	93*	-9	0
SMILES	STAT1 act	NF-kB expr up	APP 5'UTR act	AHR activator	MDM2 E3 inh	PERK inh
CCc1cc(C(=O)Nc2ncccc2O)sc1C	·	·	·	78*	·	·
COc1ccccc1N1C[C@@H]2C[C@@H](c3ccco3)N3CCC[C@@]23C1=O	92	1	8	-1	-19	0
COc1ccc2c3n(nc2c1)CCN=C3c1cc(Cl)c(N)c(Cl)c1	·	·	·	61*	·	·
Fc1ccccc1CSCc1nc2ccccc2[nH]1	131*	2.3	18	37	3	0
CC(=O)Nc1ccc(S(=O)(=O)N[C@@H](C)C(=O)N2CCN(c3ccccn3)CC2)cc1	·	·	·	-1	·	·
CCc1ccc(OCC(=O)O/N=C(\N)c2ccncc2)c(Br)c1	·	·	·	8	·	·
Cc1nnc(SCc2ccc(F)cc2)n1NC/C=C/c1ccccc1	98	0.92	·	1	5	1
CC12CCC(C/C1=N/NC(=O)Nc1ccccc1)C2(C)C (stereo unspecified)	103	1.5	12	10	-16	0

Source: PubChem BioAssay
